An excerpt weighted towards active compounds, which were near 1.8% of everything screened.
M4 antag: antagonists of human muscarinic M4 receptor (CHRM4) | CHO-hM4 cells, ACh EC80, Fluo-8 calcium fluorescence | inhibition, % at 3 µM | 0.73% of 360,000 active | P08173;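 active = inhibition above its plate's cutoff, the mean inhibition of sample wells plus 3 SD, cut at about 27% in these data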
Target sequence (P08173 whole entry, looked up): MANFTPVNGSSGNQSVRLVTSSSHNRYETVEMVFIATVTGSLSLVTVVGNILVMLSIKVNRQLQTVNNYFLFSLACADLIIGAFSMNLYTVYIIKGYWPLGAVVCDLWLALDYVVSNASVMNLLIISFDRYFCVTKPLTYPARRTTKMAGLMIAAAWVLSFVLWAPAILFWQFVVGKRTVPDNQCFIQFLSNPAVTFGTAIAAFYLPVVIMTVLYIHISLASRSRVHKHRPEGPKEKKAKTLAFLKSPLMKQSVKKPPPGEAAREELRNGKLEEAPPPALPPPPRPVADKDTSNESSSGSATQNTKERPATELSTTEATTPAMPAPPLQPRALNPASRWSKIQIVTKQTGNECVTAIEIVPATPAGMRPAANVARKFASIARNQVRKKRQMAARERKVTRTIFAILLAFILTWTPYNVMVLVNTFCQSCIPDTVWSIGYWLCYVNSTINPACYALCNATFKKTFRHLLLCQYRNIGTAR
CHRM5 PAM: potentiates acetylcholine response at human M5 receptor. CHO-K1 hM5, Fluo-8 calcium, ACh EC20 PAM; 0% = ACh EC20, 100% = ACh EC100. 0.3% of 360,000 active. activation, % at 3 µM;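 active = activation above the run cutoff, the mean activation of all test compounds plus 3 SD, cut at about 18% in these data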
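system = human M5 receptor in CHO-K1 cells | reagent = EC20 acetylcholine as agonist stimulus | compound dosing = single-point, 3 µM nominal | incubation = Fluo-8 loading 80 min at 37 °C plus 30 min room temperature | detection = Fluo-8 calcium dye fluorescence, kinetic read | benchmarks = low control EC20 acetylcholine (0%), high control EC100 acetylcholine (100%)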
M4 ag: CHRM4 agonism in calcium assay | P08173 | CHO-K1 hM4/Gqi5, Fluo-8 calcium fluorescence; vehicle 0%, full acetylcholine response 100% | activation, % at 3 µM | 0.14% of 360,000 active | AID 624127;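 active = activation above the run mean over all test wells plus 3 SD, cut at about 32% in these data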;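 also: peak over basal fluorescence ratio per well then scaled between controls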
M4 PAM: CHRM4 positive allosteric modulation; P08173; AID 624126; activation, % at 3 µM; 0.4% of 360,000 active; CHO-K1 hM4/Gqi5, Fluo-8 calcium fluorescence, ACh EC20; 0% = ACh EC20, 100% = maximal ACh;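 active = activation above its plate's cutoff, the mean activation of sample wells plus 3 SD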
CHRM5 agonist: agonists of human muscarinic M5 receptor (CHRM5) | P08912 | CHO-K1 hM5 cells, Fluo-8 calcium fluorescence; 0% DMSO wells, 100% maximal acetylcholine response | activation, % at 3 µM | 0.19% of 360,000 active | AID 624037;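 active = activation above the run's mean over test compounds plus 3 SD, cut at about 23% in these data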;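 also: signal is peak over basal fluorescence ratio across the kinetic read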
M5 antag: antagonists of human muscarinic M5 receptor (CHRM5). inhibition, % at 3 µM. 0.59% of 360,000 active. CHO-hM5 cells, Fluo-8 calcium fluorescence, ACh EC80;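 active = inhibition above a per-plate cutoff, the mean of that plate's test compounds plus 3 SD, cut at about 27% in these data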
Each line names hits and unclear results; the compound was inactive in the other large screens.

O=C(Cn1c(=O)c2cccn2c2ccc(F)cc21)N1CCN(c2ccc(F)cc2)CC1	M5 antag 28
CCn1cc([N+](=O)[O-])c(C(=O)N2CCCc3ccccc32)n1	M4 PAM 22
COCCNC(=O)CN(C(=O)CCC(=O)Nc1ccccn1)c1ccc(C)cc1C	none
CC(C)c1ccc(-c2nnc(SCC(=O)NC3CC3)n2C)cc1	CHRM5 PAM 30
O=C(CSc1nnnn1-c1cccc2ccccc12)NC(C(=O)O)(c1ccccc1)c1ccccc1	none
COc1ccc(CN2CC(C(=O)NCCCN3CCCC(C)C3)CC2=O)cc1 (centres undefined)	none
O=C1N/C(=C/c2ccc(N3CCCC3)cc2)C(=O)N1c1ccccc1	none
Cc1cc(C)cc(NC(=O)CSc2nc3[nH]ncc3c(=O)[nH]2)c1	CHRM5 PAM 21.8, M4 PAM 31.2
CC(C)(C)OC(=O)CNC(=O)c1[nH]cnc1C(=O)NCCCCCNC(=O)OC(C)(C)C	M4 ag 35, M5 antag 32
Cc1c(NS(=O)(=O)c2cccc(C(=O)N3CCC(C(N)=O)CC3)c2)c(=O)n(-c2ccccc2)n1C	M4 PAM 32
CN1CCN(c2ccc(CNC(=O)C3Cc4c(-c5ccc(Cl)cc5)ccnc4O3)cc2)CC1 (centres undefined)	none
COc1ccc(CCCC(=O)N/N=C/c2ccccc2OC)cc1	none
O=[N+]([O-])c1ccc(N/N=C/C=C/c2ccco2)cc1	M4 ag 38, CHRM5 agonist 29, M5 antag 32
COc1ccc(OCC(=O)NCCNC(=O)c2cccnc2)cc1	M5 antag 48
Cc1ccc(C(=O)OCN2C(=O)c3ccccc3C2=O)o1	M4 PAM 22
CCOC(=O)CCCCCCCCC(=O)Nc1ccc(-n2[nH]c(=O)cc2C)cc1	CHRM5 agonist 23.6
CCOC(=O)c1c(NC(=S)NC(C)=O)sc(C)c1C	CHRM5 PAM 18, M4 PAM 32
C/C(=N\NC(=O)c1ccc(Cl)cc1)c1cccs1	M4 PAM 22
O=c1oc2ccccc2c2c1cnc1ccccc12	none
COc1ccc(/C=C/C(=O)OCC(=O)Nc2cccc(C(C)=O)c2)cc1	none
CC(=O)C1=C(O)C(=O)N(c2ccc(C(=O)O)cc2)C1c1ccc([N+](=O)[O-])cc1 (centres undefined)	none
CC(C)(C#CCN1CCCCC1)OCCOC(c1ccccc1)c1ccccc1	M4 antag 97, M5 antag 30
COCCNC(=O)C1(C)CCCN(Cc2ccc(-n3ccnc3)cc2)C1 (centres undefined)	none
O=C(/C=C/c1ccc(F)cc1)NC(=S)Nc1ccccc1C(=O)NC1CCCCC1	CHRM5 PAM 21
COc1cc(NC(=O)COC(=O)c2ccccc2F)cc(OC)c1	M4 antag 29
COCCN(C(=O)Cc1coc2cc(C)c(C)cc12)c1c(N)n(Cc2ccccc2)c(=O)[nH]c1=O	M5 antag 100
O=C(Nc1cccnc1)OCc1ccccc1	none
COc1ccc(C2C(C#N)=C(N)Oc3c2c(-c2ccccc2)nn3-c2ccccc2)c(OC)c1OC (centres undefined)	none
COc1ccc(O)c(C(=O)/C=C/c2cc3ccccc3o2)c1	M4 PAM 19
NCC(c1ccc(Cl)cc1Cl)c1c[nH]c2ccccc12 (centres undefined)	M4 ag 35
CC(C)C[C@H]1CN=C(N(C)C)N1CCc1cccc(F)c1	none
C[N+]1(C)CCCC(OC(=O)C(O)(c2ccccc2)c2ccccc2)C1 (centres undefined)	M4 antag 98.6, M5 antag 98.9
CO/N=C/c1ccc(N2CCN(C(=O)c3cccc(C(F)(F)F)c3)CC2)c([N+](=O)[O-])c1	M4 antag 28.3
CN(C(=O)CN1C(=O)/C(=C/c2ccc(F)cc2)SC1=S)C1CCS(=O)(=O)C1 (centres undefined)	none
CN1CCN(CCCNC(=O)CCc2nnc3n(Cc4ccccc4Cl)c(=O)c4ccccc4n23)CC1	M4 PAM 15.9
CCOC(=O)/C=c1\s/c(=C\c2ccc(C(F)(F)F)cc2)c(=O)n1CC(=O)NCc1ccco1	none
COc1cccc(NC(=O)COC(=O)c2ccc(F)cc2F)c1	none
O=C(CN1CCCCC1)NC(=O)NC1CCCCC1	M5 antag 55
COc1ccc(C(C)=O)cc1COC(=O)CSCC(=O)Nc1ccc(C)cc1	M4 antag 26
CN1CCC(N(C)CC(O)c2ccccc2)CC1 (centres undefined)	none
Cc1c(C(=O)NCc2ccc3c(c2)OCO3)sc(=O)n1Cc1ccc(-c2ccccc2)cc1	none
O=C(CC(=O)c1cc(Cl)ccc1O)c1ccccc1	none
CC(=O)/C=C1/C(=O)Nc2ccccc21	M5 antag 28
Cc1ccccc1C1c2[nH]c3ccccc3c2CCN1CCCn1cccn1 (centres undefined)	M4 antag 61
C[C@@H]1CN([C@@H](C)CO)S(=O)(=O)c2ccc(Br)cc2O[C@@H]1CN(C)C(=O)c1ccccn1	none
O/N=C/c1ccc2ccccc2c1	none
CCOc1ccc(NS(=O)(=O)c2ccc(C(=O)N3CCCC(C)C3)cc2)cc1 (centres undefined)	M4 ag 36, CHRM5 agonist 36
Cc1csc(SCC(=O)N(C)CC(=O)Nc2ccc(F)cc2)n1	none
Cc1ccc(Cc2c(-c3ccc(C#N)cc3)nc3ccc(Cl)cn23)cc1	none
CCCCNC(=O)c1nc(C2CCN(S(=O)(=O)c3ccc(OC(F)(F)F)cc3)CC2)oc1-c1ccccc1	none
Cc1ccnc(SCc2cc(=O)c(OC(=O)c3ccc(Br)o3)co2)n1	CHRM5 PAM 34.4
O=C(CCSc1ccccn1)c1ccccc1	M5 antag 28.0
CCOc1ccc(Cl)cc1-c1cc(C(=O)NC(C)C)[nH]n1	none
Cc1cccc(CSC(=N)N)c1	none
O=C(NCc1csc(-c2ccccc2)n1)c1cc(F)cc2c1OCOC2	none
